An excerpt weighted towards active compounds, which were near 2.8% of everything screened.
HTRA1 inh: HTRA1 (human) protease inhibition | inhibition, % at 5.96 µM | hit rate 0.5% among 340,000 | recombinant HTRA1, FP-rhodamine activity-based probe, fluorescence polarization | Q92743; in the data active = inhibition above about 36%;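 also: 0% = enzyme with DMSO and 100% = wells lacking enzyme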
Target sequence (Q92743 whole entry, looked up): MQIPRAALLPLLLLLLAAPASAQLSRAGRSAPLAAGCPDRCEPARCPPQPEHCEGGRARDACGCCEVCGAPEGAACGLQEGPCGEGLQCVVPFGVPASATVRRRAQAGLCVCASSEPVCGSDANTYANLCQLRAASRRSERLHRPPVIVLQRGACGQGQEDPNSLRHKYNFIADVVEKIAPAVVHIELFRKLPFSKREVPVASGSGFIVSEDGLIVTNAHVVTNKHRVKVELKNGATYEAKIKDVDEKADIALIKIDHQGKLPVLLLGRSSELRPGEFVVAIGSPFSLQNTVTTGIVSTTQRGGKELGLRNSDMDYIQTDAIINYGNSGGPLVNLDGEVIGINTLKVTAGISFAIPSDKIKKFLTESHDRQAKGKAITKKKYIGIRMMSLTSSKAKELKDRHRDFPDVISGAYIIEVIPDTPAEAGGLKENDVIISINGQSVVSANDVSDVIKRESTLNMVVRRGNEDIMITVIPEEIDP
mABHD4 FP: ABHD4 (mouse) inhibition, primary FP screen; purified mABHD4, FP-Rh probe fluorescence polarization; hit rate 0.54% among 370,000; inhibition, % at 8.92 µM; AID 720543;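 active = inhibition exceeding the mean over every tested compound plus 3 SD, cut at about 30% in these data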;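 also: 0% = plate median of compound wells and 100% = S159A mutant with DMSO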
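Assay system: Wild-type mouse ABHD4 protein | Medium: HEPES pH 7.0 buffer, 150 mM NaCl, 0.01% Pluronic F-127 | Incubation: Enzyme–compound pre-incubation 45 min, then probe 60 min, both 25 °C | Technique: Fluorescence polarization with parallel and perpendicular emission, 525/598 nm | Evaluation: % inhibition of FP-Rh probe binding versus controls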
pPAFAH inh: pPAFAH (human) enzyme inhibition | AID 463082 | Q13093 | inhibition, % at 3.39 µM | hit rate 1.5% among 330,000 | recombinant pPAFAH, FP-rhodamine probe fluorescence polarization;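 active = inhibition above the mean inhibition across the screen plus 3 SD, cut at about 25% in these data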;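 also: inhibitors block binding of the rhodamine activity-based probe so polarization drops; 0% = enzyme with DMSO and 100% = wells lacking pPAFAH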
PAFAH2 inh: inhibitors of human PAFAH2; inhibition, % at 3.39 µM; AID 492956; recombinant PAFAH2, FP-rhodamine activity probe, fluorescence polarization; Q99487; hit rate 0.99% among 340,000;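 active = inhibition above the mean over all tested compounds plus 3 SD, cut at about 30% in these data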;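 also: inhibitors block probe labeling of enzyme so polarization drops; 0% = enzyme with DMSO and 100% = wells lacking PAFAH2 protein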
PAFAH1B2 FP inh: PAFAH1B2 (human) inhibition; P68402; recombinant PAFAH1B2, FP-rhodamine activity probe, fluorescence polarization; inhibition, % at 3.39 µM; hit rate 1.2% among 340,000; AID 492953;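 active = inhibition above the mean of all tested compounds plus 3 SD, cut at about 24% in these data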;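 also: 0% = enzyme with DMSO and 100% = wells lacking PAFAH1B2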
Target sequence (P68402 whole entry, looked up): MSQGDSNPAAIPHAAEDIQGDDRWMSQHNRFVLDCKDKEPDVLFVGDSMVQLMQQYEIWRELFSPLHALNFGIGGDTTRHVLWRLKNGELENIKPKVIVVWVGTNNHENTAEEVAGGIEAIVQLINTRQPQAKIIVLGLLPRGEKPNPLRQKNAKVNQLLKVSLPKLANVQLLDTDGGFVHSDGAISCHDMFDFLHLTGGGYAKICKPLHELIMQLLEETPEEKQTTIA
PAFAH1B3 FP inh: PAFAH1B3 (human) inhibition; Q15102; recombinant PAFAH1B3, FP-rhodamine probe, fluorescence polarization; inhibition, % at 3.39 µM; hit rate 0.28% among 340,000;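 active = inhibition above the screen-wide average of all tested compounds plus 3 SD, cut at about 25% in these data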;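 also: 0% = enzyme with DMSO only and 100% = wells lacking PAFAH1B3 protein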
pPAFAH confirm: confirmation of human plasma PAF acetylhydrolase (pPAFAH) inhibitors. shares compounds with pPAFAH inh. recombinant pPAFAH, FP-Rh probe fluorescence polarization. inhibition, % at 3.39 µM. hit rate 72% among 2,300. AID 463230;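 active = mean inhibition of the triplicate above the hit cutoff set for the earlier primary screen, cut at about 25% in these data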;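 also: 0% = enzyme with DMSO and 100% = wells lacking pPAFAH enzyme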
HTRA1 conf: confirmation of human HTRA1 inhibitors; shares compounds with HTRA1 inh; inhibition, % at 5.96 µM; recombinant HTRA1, FP-rhodamine activity-based probe, fluorescence polarization; hit rate 66% among 1,600; AID 540248;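 active = mean inhibition over three repeats above a set limit taken from the earlier primary screen, cut at about 37% in these data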;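 also: 0% = HTRA1 with DMSO and 100% = wells lacking HTRA1; inhibitors block probe binding so polarization drops and inhibition rises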
ABHD4 confirm: confirmation of mouse ABHD4 inhibitors | hit rate 55% among 1,800 | inhibition, % at 8.92 µM | shares compounds with mABHD4 FP | purified mABHD4, FP-Rh probe fluorescence polarization | AID 720658;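 active = mean inhibition across replicates above the hit cutoff set in the primary screen, cut at about 30% in these data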;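 also: 0% = wild-type ABHD4 with DMSO and 100% = catalytically dead S159A mutant with DMSO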
Active calls of the source: *; nt = not tested or not shown.

SMILES | HTRA1 inh | mABHD4 FP | pPAFAH inh | PAFAH2 inh | PAFAH1B2 FP inh | PAFAH1B3 FP inh | pPAFAH confirm | HTRA1 conf | ABHD4 confirm
C=CCN=c1scc(-c2ccco2)n1/N=C/c1ccc(O)c(O)c1O | 72* | 49* | 49* | 7 | -1 | 6 | 68* | 86* | 60*
CCNc1ccc2noc3c2c1C(=O)c1ccccc1-3 | 123* | 122* | 106* | 114* | 114* | 104* | 99* | 112* | 116*
CCOC(=O)[C@@]12CCC3=C1N(CCC3)C(=O)[C@H](CC(=O)N1CCC(c3ccccc3)CC1)C2 | nt | 1 | nt | nt | nt | nt | nt | nt | nt
CN1CCS/C1=C/C=C1/SC(=S)N(Cc2ccccc2)C1=O | 3 | 86* | 36* | 26 | 2 | 10 | 27* | nt | 20
Oc1ccc(C2C[C@H]3CC[C@@H]2C3)cc1O (stereo partly specified) | 51* | 30* | 52* | 7 | 75* | 14 | 32* | 76* | 18
CSc1nsc(/C=C/Nc2ccc(O)cc2C)c1C#N | 74* | 59* | 48* | 22 | 12 | 14 | 9 | -10 | 7
CCOC(=O)c1c(N)sc(=S)c2c1CCC2 | 38* | 42* | 49* | 28 | 5 | 18 | 16 | 22 | 28
CCCn1nc([N+](=O)[O-])c(C(C#N)c2nc3ccccc3o2)c(Cl)c1=O (stereo unspecified) | 69* | 80* | 69* | 46* | 39* | 28* | 58* | 83* | 95*
CCN(CC)c1ccc2cc(C(N)=O)c(=N)oc2c1 | nt | 9 | 2 | nt | nt | nt | nt | nt | nt
COC(=O)[C@]12C[C@H](CC(=O)NCCC(C)C)C(=O)N(Cc3ccco3)C1=C[C@H](C(C)C)O[C@@H]2C1CC1 | nt | -2 | nt | nt | nt | nt | nt | nt | nt
COc1ccc(S[C@]2(C(=O)N3CCOCC3)CC(=O)N(c3ccc(C#N)cc3)[C@@H]2c2ccc(OC)cc2)cc1 | nt | -3 | nt | nt | nt | nt | nt | nt | nt
FC(F)(F)c1cccc(Cn2ccc3ccc(-c4ccc5ccn(Cc6cccc(C(F)(F)F)c6)c5c4)cc32)c1 | nt | -3 | nt | nt | nt | nt | nt | nt | nt
O=[N+]([O-])c1cc(-c2ccc(/C=N/c3nc4ccccn4c3-c3ccco3)o2)ccc1Cl | 37* | 46* | 35* | 19 | 7 | 13 | 14 | 46* | 16
O=C(/C=C/c1ccccc1)c1cc(Br)ccc(=O)c1O | 58* | 37* | 36* | 37* | 3 | 12 | 23 | 65* | 29
CCNc1ccc(Br)cc(C(=O)/C=C/c2ccc3c(c2)OCO3)c1=O | 52* | 38* | 48* | 36* | 4 | 9 | 17 | 27 | 45*
O=C(N[C@H](Cc1ccccc1)C(=O)NCCCc1ccccc1)[C@H]1O[C@@H](n2ccc(=O)[nH]c2=O)[C@H](O)[C@@H]1O | nt | -2 | nt | nt | nt | nt | nt | nt | nt
Oc1ccc(-c2csc(Nc3ccc4c(c3)OCO4)n2)c(O)c1 | 29 | 12 | nt | 19 | 21 | 17 | nt | nt | nt
CCCNC(=O)C[C@H]1CC[C@H]2[C@@H](COc3ccc(NC(=O)Nc4ccc(C#N)cc4)cc3C(=O)N2C)O1 | nt | 11 | nt | nt | nt | nt | nt | nt | nt
Cc1cc2cc(CNS(=O)(=O)c3ccccc3)ccc2n1C | 51* | 37* | 47* | 18 | 13 | 6 | 35* | 25 | 4
COc1ccccc1/C=C1\SC(=S)N(CCC(=O)NNC(=O)c2ccccc2O)C1=O | 39* | nt | 35* | 5 | 2 | 11 | 66* | 68* | nt
CCCC(=Nc1ccc(N)cc1)C1=C(O)C(C(=O)OC)C(C)(C)CC1=O (stereo unspecified) | 61* | 79* | 40* | 16 | 4 | 13 | 5 | 59* | 14
O=C(O)CCCNc1cc(N2CCN(C(=O)c3ccco3)CC2)c2noc3c2c1C(=O)c1ccccc1-3 | 52* | 66* | 57* | 21 | 14 | 18 | 31* | 47* | 43*
CC(C)CC(=O)N1CCc2cc(S(=O)(=O)N(C)Cc3ccco3)ccc21 | nt | -2 | nt | nt | nt | nt | nt | nt | nt
CCOC(=O)CSc1nnc(NC(=O)CCc2ccccc2)s1 | 2 | -3 | 2 | -1 | 5 | 1 | nt | nt | nt
O=C(Nc1ncccc1O)c1cccc(S(=O)(=O)N2CCCc3ccccc32)c1 | 2 | -2 | 5 | 25 | 21 | -2 | nt | nt | nt
SMILES | HTRA1 inh | mABHD4 FP | pPAFAH inh | PAFAH2 inh | PAFAH1B2 FP inh | PAFAH1B3 FP inh | pPAFAH confirm | HTRA1 conf | ABHD4 confirm
Cc1ccccc1-c1n[nH]c(=S)n1/N=C/C=C/c1ccco1 | 16 | 35* | 45* | 7 | 4 | 5 | 9 | nt | 32*
O=C(NC1CCc2ccccc21)c1cc(-c2ccc(Cl)cc2)nc2ccccc12 (stereo unspecified) | nt | -2 | nt | nt | nt | nt | nt | nt | nt
C#CCNC(=O)C[C@H]1C(=O)N(CC=C)C2=CCCC[C@@]21C(=O)OCC | nt | 6 | nt | nt | nt | nt | nt | nt | nt
CN(C(=S)Nc1ccc(SC(F)F)cc1)c1ccc(O)cc1 | 31 | 45* | 51* | 4 | 8 | 3 | 2 | nt | -4
O=C(C1CCCN1S(=O)(=O)c1ccc(Cl)s1)N1CCc2ccccc2C1 (stereo unspecified) | nt | 8 | nt | nt | nt | nt | nt | nt | nt
O=C(NN1C(=O)/C(=C/C=C/c2ccco2)SC1=S)c1ccncc1 | nt | 49* | 72* | nt | nt | nt | 16 | nt | 13
Cc1ccc(C(=O)N2CCC(Oc3cccnc3)CC2)cc1 | nt | 0 | nt | nt | nt | nt | nt | nt | nt
Cn1c(=O)cc2c3c(c(N4CCCCC4)ccc31)C(=O)c1ccccc1-2 | nt | 104* | 54* | nt | nt | nt | 28* | nt | 100*
CCOC(=O)CC[C@@H]1CC[C@]2(CCCN(Cc3ccc(OC)cc3)C2)O1 | nt | -1 | nt | nt | nt | nt | nt | nt | nt
COc1ccc(NC2=CC(=O)CC(c3ccccc3)C2)c(OC)c1 (stereo unspecified) | -6 | 18 | 3 | 1 | -1 | 3 | nt | nt | nt
S=c1[nH]nc(-c2ccc(Cl)cc2)n1/N=C/C=C/c1ccco1 | nt | 31* | 39* | nt | nt | nt | 13 | nt | -2
CC1(C)C=C2C(N(CC3CC3)C(=N)N2C(=O)OCc2ccccc2)n2c(=O)n(-c3ccccc3)c(=O)n21 (stereo unspecified) | nt | -1 | nt | nt | nt | nt | nt | nt | nt
O=C(NN=C1CCN(Cc2ccccc2)CC1)c1cc2ccccc2cc1O | 36 | 46* | 47* | 4 | 13 | 6 | 21 | nt | 43*
CN(Cc1ccccc1)C(=O)OCc1cn(Cc2cccc(Cl)c2)nn1 | nt | -13 | nt | nt | nt | nt | nt | nt | nt
CNc1ccc(Br)cc(C(=O)/C=C/c2cccc(OC)c2)c1=O | 40* | 37* | 36* | 27 | -3 | 11 | 24 | -1 | 43*

Bioassay records (PubChem BioAssay)
